Source: ChEMBL document CHEMBL1130113 (J Med Chem, 1997)
Where a SMILES comes first, the peptide text is derived from it. [ ]: non-standard residue; d: D form. Aib = CC(C)(N)C(=O)O

Assays:
Mu-type opioid receptor [1] = molecular target: Mu-type opioid receptor (Cavia porcellus, UniProt P97266); assay: Functional biological activity for mu opioid receptor was determined in vitro, on guinea pig ileum (GPI).; assay type: tissue-based
Outline: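 A 2-3 cm guinea pig ileum segment was held in a 20 mL organ bath with 70 µM hexamethonium bromide and 0.125 µM mepyramine maleate, gassed with 95% O2/5% CO2 at 36 °C. Transmural stimulation used 0.5 ms square-wave pulses at 0.1 Hz, at 1.5× maximal-twitch voltage (~30 V). Twitch inhibition was read from dose-response curves against dermorphin or morphine.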

[2] = molecular target: Delta-type opioid receptor (Rattus norvegicus, UniProt P33533); assay: Affinity was assessed using competitive binding assay labeled with [3H]DPDPE (6.3 nM) for Opioid receptor delta 1
Sequence of Delta-type opioid receptor (Rattus norvegicus, UniProt P33533) (P33533 whole entry): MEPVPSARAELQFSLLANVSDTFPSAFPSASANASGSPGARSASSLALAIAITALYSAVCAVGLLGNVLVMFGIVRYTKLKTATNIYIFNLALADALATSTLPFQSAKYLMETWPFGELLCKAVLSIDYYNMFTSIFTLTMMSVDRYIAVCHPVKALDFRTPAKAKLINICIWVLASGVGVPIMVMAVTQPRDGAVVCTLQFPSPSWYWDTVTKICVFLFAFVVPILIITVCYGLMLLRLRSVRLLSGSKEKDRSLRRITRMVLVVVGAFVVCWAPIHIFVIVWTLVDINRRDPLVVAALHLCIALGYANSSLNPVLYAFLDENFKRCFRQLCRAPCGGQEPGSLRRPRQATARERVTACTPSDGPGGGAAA
Outline: (§1)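 Rat brain synaptosomal membranes, preincubated, in duplicate tubes. Buffer 50 mM HEPES pH 7.5, 5 mM MgCl2, glycerol, protease inhibitors. Equilibrium incubation 120 min at room temperature (22-23 °C). Labeled peptide displaced by 6-14 analogue concentrations spanning a 1000-fold range. Filtered on glass fiber and washed 3× with ice-cold buffer containing 0.01% BSA. Ki from IC50 by Cheng-Prusoff.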

Mu-type opioid receptor [3] = molecular target: Mu-type opioid receptor (Rattus norvegicus, UniProt P33535); assay: Affinity was assessed using competitive binding assay labeled with [3H]- DAGO (1.28 nM) for Opioid receptor mu 1; outline: as §1
Sequence of Mu-type opioid receptor (Rattus norvegicus, UniProt P33535) (P33535 whole entry): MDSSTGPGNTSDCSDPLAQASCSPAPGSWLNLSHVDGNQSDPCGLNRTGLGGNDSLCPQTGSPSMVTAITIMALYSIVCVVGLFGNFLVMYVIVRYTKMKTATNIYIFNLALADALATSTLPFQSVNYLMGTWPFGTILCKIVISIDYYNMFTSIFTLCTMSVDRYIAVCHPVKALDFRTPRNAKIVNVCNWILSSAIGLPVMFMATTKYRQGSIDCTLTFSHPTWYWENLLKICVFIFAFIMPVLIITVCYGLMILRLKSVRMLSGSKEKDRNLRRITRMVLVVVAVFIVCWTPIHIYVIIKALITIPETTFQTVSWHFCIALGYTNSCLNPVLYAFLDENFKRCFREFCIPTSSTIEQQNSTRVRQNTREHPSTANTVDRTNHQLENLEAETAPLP

[4] = IC50 ratio measured as the IC50 value of GPI to that of MVD.; assay type: functional
[5] = molecular target: Delta-type opioid receptor (Mus musculus, UniProt P32300); assay: Functional biological activity for Opioid receptor delta 1 was determined in vitro, on mouse vas deferens (MVD).; assay type: tissue-based
Sequence of Delta-type opioid receptor (Mus musculus, UniProt P32300) (P32300 whole entry): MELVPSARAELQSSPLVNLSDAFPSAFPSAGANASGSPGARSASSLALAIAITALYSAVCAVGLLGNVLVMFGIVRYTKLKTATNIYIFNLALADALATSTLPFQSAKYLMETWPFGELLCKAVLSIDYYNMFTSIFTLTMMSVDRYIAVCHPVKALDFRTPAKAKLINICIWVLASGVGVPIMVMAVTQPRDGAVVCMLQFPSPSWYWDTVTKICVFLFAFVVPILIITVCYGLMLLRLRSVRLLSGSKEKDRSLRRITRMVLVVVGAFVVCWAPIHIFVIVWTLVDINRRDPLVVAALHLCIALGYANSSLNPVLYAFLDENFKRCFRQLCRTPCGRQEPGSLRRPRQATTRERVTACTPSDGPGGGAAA

[6] = molecular target: Opioid receptors; mu & delta (Homo sapiens) (UniProt P41143+P35372); assay: Selectivity ratio measured as the Ki ratio of mu receptor th that of delta receptor; assay type: protein assay
Sequence of Opioid receptors; mu & delta (Homo sapiens) (P35372 whole entry, looked up): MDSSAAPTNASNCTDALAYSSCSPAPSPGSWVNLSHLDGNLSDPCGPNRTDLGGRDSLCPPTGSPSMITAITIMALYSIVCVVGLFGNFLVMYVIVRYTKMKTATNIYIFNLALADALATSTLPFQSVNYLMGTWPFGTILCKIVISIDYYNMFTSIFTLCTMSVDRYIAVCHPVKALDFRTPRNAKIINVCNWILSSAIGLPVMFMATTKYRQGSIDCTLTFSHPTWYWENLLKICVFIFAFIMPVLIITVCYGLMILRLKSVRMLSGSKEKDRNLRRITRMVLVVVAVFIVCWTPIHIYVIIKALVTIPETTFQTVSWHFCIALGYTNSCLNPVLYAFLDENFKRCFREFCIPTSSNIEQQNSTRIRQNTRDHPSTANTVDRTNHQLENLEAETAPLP
Sequence of Opioid receptors; mu & delta (Homo sapiens) (P41143 whole entry, looked up): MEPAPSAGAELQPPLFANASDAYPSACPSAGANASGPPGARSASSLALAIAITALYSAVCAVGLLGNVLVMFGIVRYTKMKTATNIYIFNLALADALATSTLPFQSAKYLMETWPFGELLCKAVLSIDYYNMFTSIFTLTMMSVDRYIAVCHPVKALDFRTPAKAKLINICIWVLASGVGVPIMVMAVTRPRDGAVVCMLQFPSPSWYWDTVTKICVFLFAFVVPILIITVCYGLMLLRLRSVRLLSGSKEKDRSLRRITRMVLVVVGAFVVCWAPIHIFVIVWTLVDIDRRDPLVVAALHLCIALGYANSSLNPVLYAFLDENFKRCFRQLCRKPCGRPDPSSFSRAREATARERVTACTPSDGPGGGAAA
Outline: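 Ratio of Ki values for mu and delta receptors. Both were measured in rat brain synaptosomal membranes in 50 mM HEPES pH 7.5 with 5 mM MgCl2, glycerol and protease inhibitors, for 120 min at 22-23 °C. Radioligand was displaced by 6-14 concentrations over a 1000-fold range. Bound ligand was collected by glass-fiber filtration, and Ki came from IC50 by Cheng-Prusoff.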

Sequence of Mu-type opioid receptor (Cavia porcellus, UniProt P97266) (P97266 whole entry): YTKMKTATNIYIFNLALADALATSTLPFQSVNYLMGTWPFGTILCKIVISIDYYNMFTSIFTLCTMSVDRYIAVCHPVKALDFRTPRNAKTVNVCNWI

| Compound | IC50 (Mu-type opioid receptor [1]) [nM] | Ki [2] [nM] | Ki (Mu-type opioid receptor [3]) [nM] | IC50 ratio [4] | IC50 [5] [nM] | Selectivity ratio [6] |
| --- | --- | --- | --- | --- | --- | --- |
| CC(NC(=O)[C@@H](N)Cc1ccc(O)cc1)C(=O)N[C@@H](Cc1ccccc1)C(=O)N[C@@H](CC(=O)O)C(=O)N[C@H](C(=O)N[C@H](C(=O)NCC(N)=O)C(C)C)C(C)C (single isomer, unassigned) [DELTORPHIN C] | 420 | – | – | – | – | – |
| CC(C)[C@H](NC(=O)[C@H](CC(=O)O)NC(=O)C(C)(C)NC(=O)[C@@H](N)Cc1ccc(O)cc1)C(=O)N[C@H](C(=O)NCC(N)=O)C(C)C (H-Y[Aib]DVVG-NH2) | – | 2630 | 441000 | – | – | – |
| CC(C)[C@H](NC(=O)[C@@H](NC(=O)[C@@H](CC(=O)O)NC(=O)C(C)(C)NC(=O)C(C)(C)NC(=O)[C@@H](N)Cc1ccc(O)cc1)C(C)C)C(=O)NCC(N)=O | – | – | – | > 21 | – | – |
| CC(C)[C@H](NC(=O)[C@H](CC(=O)O)NC(=O)[C@H](Cc1ccccc1)NC(=O)C(C)(C)NC(=O)[C@@H](N)Cc1ccc(O)cc1)C(=O)N[C@H](C(=O)NCC(N)=O)C(C)C (H-Y[Aib]FDVVG-NH2) | > 10 | 0.12 | 1020 | > 7000 | 1.44 | – |
| CC(C)[C@H](NC(=O)[C@H](CC(=O)O)NC(=O)C(C)(C)NC(=O)[C@@H](C)NC(=O)[C@@H](N)Cc1ccc(O)cc1)C(=O)N[C@H](C(=O)NCC(N)=O)C(C)C | > 10 | 0.8 | 4540 | > 175 | 57.3 | 5680 |
| CC(C)[C@H](NC(=O)[C@@H](NC(=O)C(C)(C)NC(=O)[C@H](Cc1ccccc1)NC(=O)[C@@H](C)NC(=O)[C@@H](N)Cc1ccc(O)cc1)C(C)C)C(=O)NCC(N)=O | 4.5 | 0.2 | 0.43 | 13 | 0.36 | – |
| CC(C)[C@H](NC(=O)[C@H](CC(=O)O)NC(=O)[C@@H](C)NC(=O)[C@@H](C)NC(=O)[C@@H](N)Cc1ccc(O)cc1)C(=O)N[C@H](C(=O)NCC(N)=O)C(C)C | – | 5.72 | 13600 | – | – | – |
| CC(C)[C@H](NC(=O)[C@H](CC(=O)O)NC(=O)C(C)(C)NC(=O)C(C)(C)NC(=O)[C@@H](N)Cc1ccc(O)cc1)C(=O)N[C@H](C(=O)NCC(N)=O)C(C)C | > 10 | 3.62 | 15200 | – | 70 | – |
| CC(C)[C@H](NC(=O)[C@@H](NC(=O)C(C)(C)NC(=O)[C@H](Cc1ccccc1)NC(=O)[C@@H](C)NC(=O)[C@@H](N)Cc1ccc(O)cc1)C(C)C)C(=O)NCC(=O)O | – | 0.11 | 4.48 | – | – | – |
